Tests used:
[1] = tested on: Mus musculus; assay: Antidepressant-like activity in albino Swiss (CD-1) mouse assessed as reduction in immobility time at 15 mg/kg, ip by forced swim test; type: functional; conditions: route intraperitoneal
Method in brief: (§1)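 Compound or vehicle was given i.p. 60 min before the test. Each mouse was placed for 6 min in a glass cylinder (25 cm high, 10 cm diameter) holding 10 cm of water at 23–25 C. Immobility, meaning passive floating, was timed over the final 4 min. 7–8 mice per group; ANOVA with Dunnett's test.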

[2] = tested on: Mus musculus; assay: Antidepressant-like activity in albino Swiss (CD-1) mouse assessed as reduction in immobility time at 30 mg/kg, ip by forced swim test; type: functional; conditions: route intraperitoneal; method in brief: as §1
[3] = tested on: Mus musculus; assay: Antinociceptive activity in albino Swiss (CD-1) mouse assessed as latency time to pain reaction at 30 mg/kg, ip by hot plate test (reference value: 13.9 +/- 1.2 secs); type: functional; conditions: route intraperitoneal
[4] = tested on: Mus musculus; assay: Toxicity in albino Swiss (CD-1) mouse assessed as motor impairment at 30 to 100 mg/kg, ip measured after 60 mins by rotarod test; type: organism-based; design: dose 30-100 mg/kg, route intraperitoneal; conditions: in vivo, 1 h
Method in brief: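 Mice were trained for 3 days at 18 rpm on a rod of 2 cm diameter. At least 24 h after the last training, they were given 30 or 100 mg/kg or vehicle (1% Tween 80) i.p. 60 min before testing at 6, 18, then 24 rpm. Impairment was defined as failing to stay on the rod for 1 min; mean time on the rod was recorded.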

[5] = tested on: Mus musculus; assay: Toxicity in albino Swiss (CD-1) mouse assessed as decrease in locomotor activity at 30 mg/kg, ip after 60 mins; type: organism-based; design: dose 30 mg/kg, route intraperitoneal; conditions: in vivo, 1 h
Method in brief: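 Mice were pretreated i.p. with 30 mg/kg or vehicle (1% Tween 80) 60 min before testing. Each was placed alone in an IR-beam activity cage (40×40×31 cm) in a sound-attenuated room. Beam interruptions were counted over 30 min in five 6-min intervals. Analysis: repeated-measures ANOVA with Bonferroni.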

[6] = Retardation factor of the compound using 25%NH3/MeOH/DCM/PE at ratio of 45:225:600:90 as solvent system by thin layer chromatography; type: physicochemical
[7] = biological target: Sodium- and chloride-dependent GABA transporter 1 (Mus musculus, UniProt P31648); assay: Inhibition of mouse GAT1 expressed in HEK293 cells assessed as decrease in [3H]GABA uptake; type: cell-based
[8] = biological target: T1, GABA transporter 3 (Mus musculus, UniProt P31649); assay: Inhibition of mouse GAT3 expressed in HEK293 cells assessed as decrease in [3H]GABA uptake; type: cell-based
T1 sequence (P31649 whole entry): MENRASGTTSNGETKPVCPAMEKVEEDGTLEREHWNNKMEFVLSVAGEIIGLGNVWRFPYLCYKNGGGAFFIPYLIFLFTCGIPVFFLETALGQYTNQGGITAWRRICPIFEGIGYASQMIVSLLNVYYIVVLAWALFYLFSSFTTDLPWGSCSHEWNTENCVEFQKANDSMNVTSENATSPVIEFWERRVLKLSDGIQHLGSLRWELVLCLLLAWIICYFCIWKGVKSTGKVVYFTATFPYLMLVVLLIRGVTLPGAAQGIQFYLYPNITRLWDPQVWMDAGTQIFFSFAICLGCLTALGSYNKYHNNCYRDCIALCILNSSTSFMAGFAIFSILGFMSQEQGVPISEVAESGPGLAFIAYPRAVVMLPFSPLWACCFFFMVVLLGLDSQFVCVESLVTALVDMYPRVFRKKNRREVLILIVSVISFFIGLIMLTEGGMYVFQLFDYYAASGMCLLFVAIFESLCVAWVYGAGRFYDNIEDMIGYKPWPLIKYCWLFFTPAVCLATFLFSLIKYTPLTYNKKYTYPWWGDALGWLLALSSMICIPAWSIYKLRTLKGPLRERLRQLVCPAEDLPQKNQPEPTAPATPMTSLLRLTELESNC

[9] = biological target: T2, GABA transporter 4 (Mus musculus, UniProt P31650); assay: Inhibition of mouse GAT4 expressed in HEK293 cells assessed as decrease in [3H]GABA uptake; type: cell-based
T2 sequence (P31650 whole entry): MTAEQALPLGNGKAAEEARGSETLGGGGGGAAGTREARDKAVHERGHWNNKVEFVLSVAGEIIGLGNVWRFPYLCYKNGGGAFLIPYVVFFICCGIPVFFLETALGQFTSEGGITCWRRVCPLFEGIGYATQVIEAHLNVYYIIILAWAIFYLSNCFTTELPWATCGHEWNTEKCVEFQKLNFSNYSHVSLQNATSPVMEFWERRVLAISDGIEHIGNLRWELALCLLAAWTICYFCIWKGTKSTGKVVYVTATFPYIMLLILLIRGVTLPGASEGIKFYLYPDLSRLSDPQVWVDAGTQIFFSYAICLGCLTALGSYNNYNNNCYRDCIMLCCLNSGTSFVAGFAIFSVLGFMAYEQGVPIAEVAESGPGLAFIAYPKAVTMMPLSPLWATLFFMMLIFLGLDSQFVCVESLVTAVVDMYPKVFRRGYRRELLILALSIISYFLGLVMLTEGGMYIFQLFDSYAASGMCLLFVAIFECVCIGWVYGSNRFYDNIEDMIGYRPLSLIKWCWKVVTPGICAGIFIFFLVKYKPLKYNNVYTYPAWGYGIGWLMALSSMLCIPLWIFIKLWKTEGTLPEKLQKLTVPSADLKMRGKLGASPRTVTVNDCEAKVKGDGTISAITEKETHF

[10] = biological target: Sodium- and chloride-dependent GABA transporter 1 (Mus musculus) (UniProt P31648); assay: Displacement of NO711 from mouse GAT1 expressed in HEK293 cells assessed as NO711 binding at 100 uM by LC-MS/MS analysis; type: cell-based
[11] = tested on: Mus musculus; assay: Anticonvulsant activity against pentylenetetrazole-induced seizure in albino Swiss (CD-1) mouse assessed as decrease in seizure episodes at 30 mg/kg, ip administered 60 mins prior to PTZ challenge; type: functional; conditions: route intraperitoneal
Method in brief: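 Male CD-1 mice (18–22 g) given compound or vehicle i.p. 60 min before PTZ 100 mg/kg s.c. Each mouse was then caged alone and watched for 30 min for clonic seizures, meaning whole-body clonus lasting >3 s with loss of righting reflex. Recorded: latency to first clonus, number of seizure episodes, and deaths within 30 min. Analysis: ANOVA/Dunnett or t-test; mortality by Fisher's exact test; 7–10 mice per group.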

| SMILES | inhibition in vivo at 15 mg/kg [1] | inhibition in vivo at 30 mg/kg [2] | Time [3] | Activity [4] | Activity [5] | Rf [6] | IC50 [7] | IC50 [8] | IC50 [9] | Activity [10] | inhibition in vivo at 30 mg/kg [11] |
| --- | --- | --- | --- | --- | --- | --- | --- | --- | --- | --- | --- |
| NCCC(C(=O)NCc1ccccc1Cl)N1CCN(C(c2ccccc2)c2ccccc2)CC1 (configuration not stated) | 26% | 38.5% | 18.8 s | Non-toxic | Non-toxic | 0.18 | 20.9 µM | 10.5 µM | 15.1 µM | 55% | 37% |
| NCCC(C(=O)NCc1ccc(Cl)cc1)N1CCN(C(c2ccccc2)c2ccccc2)CC1 (configuration not stated) | 3.8% | 28.9% | 27.5 s | Non-toxic | Toxic | 0.14 | 25.7 µM | 10.7 µM | 12 µM | 53% | 83% |

— ChEMBL document CHEMBL3286252, “Synthesis, biological evaluation and structure-activity relationship of new GABA uptake inhibitors, derivatives of 4-aminobutanamides” (Eur J Med Chem, 2014)
